Screening data as filed in PubChem BioAssay.
This is a sample that favours compounds with a hit; in the whole collection about 2.3% have one here.
TRPC4 inh – inhibitors of mouse TRPC4 channel, primary screen, Fluo4 calcium, HEK293 TRPC4beta/mu-opioid cells; 300,000 tested, 0.39% active; Short transient receptor potential channel 4 (Mus musculus), Q9QUQ5; AID 2247, 2010; B-score at 10 µM; DAMGO-evoked Fluo4 calcium flux; stronger effect = lower value;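 active = B-score over 3 SD under the library average, no early fluorescence shift, positive overall ratio signal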
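Assay system – HEK293 line stably carrying TRPC4beta and mu-opioid receptor · Doses – single dose · Detection – Fluo4 calcium-dye fluorescence, kinetic read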
TRPC4 agonist – activators of mouse TRPC4 channel, primary screen, Fluo4 calcium, HEK293 TRPC4beta/mu-opioid cells; AID 2237, 2010; 310,000 tested, 0.49% active; B-score at 10 µM; Fluo4 calcium fluorescence; stronger effect = higher value; Short transient receptor potential channel 4 (Mus musculus), Q9QUQ5;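 active = B-score above 5 SD of library B-scores, and initial fluorescence ratio not above library mean plus 5 SD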;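 note: positive B-score marks a calcium rise read as TRPC4 activation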
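System: HEK293 cells stably co-expressing mouse TRPC4beta and mu-opioid receptor; Schedule: Fluo4 dye loading 45 min at room temperature, 110 s recording; Detection: Fluo4 fluorescence, kinetic; Evaluation: B-scored integrated calcium fluorescence ratio; Controls: buffer (low) and maximal DAMGO (high).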
TRPC6 activator – mouse TRPC6 channel activators, primary screen, cell-based, HEK293, membrane potential dye | Short transient receptor potential channel 6 (Mus musculus), Q61143 | HEK293-TRPC6 membrane potential dye fluorescence; stronger effect = higher value | B-score at 10 µM | 310,000 tested, 0.13% active;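 active = B-score of the integrated fluorescence ratio above library mean plus 3 SD, and starting fluorescence ratio within library mean plus 5 SD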;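 note: higher score means more depolarization so channel activation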
TRPC6 inhibitor – mouse TRPC6 channel inhibitors, primary screen, cell-based, HEK293, membrane potential dye; Short transient receptor potential channel 6 (Mus musculus), Q61143; ACh-evoked depolarization; stronger effect = lower value; B-score at 10 µM; 310,000 tested, 1.1% active;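 active = B-score under library mean minus 3 SD, initial fluorescence not abnormally high, positive integrated signal ratio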;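 note: B-score derived from integrated fluorescence ratio over the kinetic read; more negative B-score means stronger inhibition of depolarization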
TRPC4 potent – positive allosteric modulators of TRPC4, primary screen, cell-based, mouse TRPC4beta, HEK293 mu-opioid, Fluo-4 calcium; Short transient receptor potential channel 4 (Mus musculus), Q9QUQ5; DAMGO EC20, Fluo-4 Ca2+ flux; stronger effect = higher value; B-score at 10 µM; 310,000 tested, 0.42% active;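 active = B-score of calcium response area above 5 SD of library B-scores, with initial fluorescence ratio within 5 SD of library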
TRPC4 spec 2 – second selectivity test of TRPC6 inhibitors: effect on mouse TRPC4 | shares compounds with TRPC6 inhibitor | inhibition, % at 10 µM | HEK293 TRPC4/MOR, membrane potential dye fluorescence; channel activated by saturating DAMGO dose | 920 tested, 42% active;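 active = compounds whose fluorescence signal differed from control wells by over 3 SD, either direction, in both duplicate plates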
TRPC4 spec – mouse TRPC4 modulation by TRPC6 hits, confirmation, selectivity assay for TRPC6 inhibitor project, cell-based, HEK293 TRPC4/mu-opioid, membrane potential dye; AID 2777, 2010; 920 tested, 61% active; shares compounds with TRPC6 inhibitor; membrane potential fluorescence; activity change, negative = inhibition, % at 10 µM;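 active = rise or fall in signal beyond 3 SD of buffer-only wells in both replicate plates, either sign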;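 note: integrated kinetic ratio of fluorescence range over baseline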
HEK293 MPD ctr 2-1 – nonspecific membrane potential effects, parental HEK293, confirmation, counter-screen for TRPC6 inhibitor project, cell-based, second counter screen | shares compounds with TRPC6 inhibitor | parental HEK293 membrane potential dye fluorescence; maximal acetylcholine challenge after compound addition | signal change vs control, % at 10 µM | 920 tested, 31% active;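 active = membrane potential signal moving either way by over 3 SD of the maximum-effect control, in both duplicate plates, meaning non-specific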
HEK293 MPD ctr-1 – membrane potential modulation in parental HEK293, confirmation, counter-screen for TRPC6 inhibitor project, cell-based | membrane potential signal change, % at 10 µM | 920 tested, 60% active | AID 2780, 2010 | parental HEK293 membrane potential dye fluorescence | shares compounds with TRPC6 inhibitor;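 active = membrane potential signal shifting up or down by more than 3 SD of buffer-only wells, on both duplicate plates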
HEK293 MPD ctr-2 – parental HEK293 membrane potential modulation, confirmation, counter-screen for TRPC6 modulator project, cell-based; shares compounds with TRPC6 inhibitor; AID 488924, 2010; membrane potential dye fluorescence; 2,400 tested, 51% active; membrane potential signal change, % at 10 µM;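 active = membrane potential signal moves up or down beyond 5 SD from buffer-only wells, on both duplicate plates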
HEK293 MPD ctr 2-2 – second check of TRPC6 modulator effects in parental HEK293 cells; shares compounds with TRPC6 inhibitor; membrane potential dye fluorescence; after compound, maximal acetylcholine stimulation; inhibition, % at 10 µM; 2,400 tested, 14% active; AID 488926;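 active = membrane potential signal drops by more than 5 SD from the mean control signal, in both duplicate plates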
TRPC4 ctr mod – TRPC4 modulation by TRPC6 hit compounds, confirmation, selectivity assay for TRPC6 modulator project, cell-based, HEK293 TRPC4/mu-opioid, membrane potential dye, mouse; shares compounds with TRPC6 inhibitor; membrane potential fluorescence; percent change from control (negative = decrease, positive = increase), % at 10 µM; 2,400 tested, 69% active; AID 488927, 2010;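 active = membrane potential signal moved up or down beyond 5 SD of buffer control wells, in both duplicate plates, actives on both sides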
TRPC4 ctr inh 2 – mouse TRPC4 off-target activity of TRPC6 modulators, second screen; shares compounds with TRPC6 inhibitor; HEK293 TRPC4/mu-opioid, membrane potential dye fluorescence; stimulated with maximal-effect DAMGO; inhibition, % at 10 µM; 2,400 tested, 55% active; AID 488928;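 active = drop in membrane potential signal beyond 5 SD of the control wells in both duplicate plates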;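 note: TRPC4 counter screen for TRPC6 hits run under conditions tuned for TRPC6 not TRPC4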
TRPC6 block conf – mouse TRPC6 channel inhibitors, confirmation, HEK293 cells, membrane potential dye, duplicate; shares compounds with TRPC6 inhibitor; ACh-evoked depolarization; inhibition, % at 10 µM; 3,300 tested, 43% active; AID 488960, 2010;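 active = fluorescence ratio falls more than 5 SD below the full-stimulation control mean, in both duplicate runs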;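 note: integrated fluorescence ratio of peak minus minimum over baseline after agonist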
TRPC6 act confirm – mouse TRPC6 channel activators, confirmation, HEK293 cells, membrane potential dye, duplicate; shares compounds with TRPC6 inhibitor; HEK293-TRPC6 membrane potential dye fluorescence, FDSS; activation, % at 10 µM; 2,800 tested, 11% active; AID 488961, 2010;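 active = ratio signal rise beyond 5 SD above unstimulated control wells' mean, seen in both duplicate runs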
A number is an active result; . = inactive; / = no result shown; + = active, no number.

SMILES	TRPC4 inh	TRPC4 agonist	TRPC6 activator	TRPC6 inhibitor	TRPC4 potent	HEK293 MPD ctr-2	HEK293 MPD ctr 2-2	TRPC4 ctr mod	TRPC4 ctr inh 2	TRPC6 block conf	TRPC6 act confirm	others
O=C(Nc1ccccc1C(=O)O)c1ccc(NC(=O)c2ccc(Br)o2)cc1	.	.	16.6	.	.	190.0%	.	27.0%	.	.	93.5%
Cc1ccc2cc(CN(CCN3CCCC3)C(=O)Nc3ccccc3)c(=O)[nH]c2c1C	.	.	.	-5	.	.	.	.	54%	46%	.
COc1ccccc1CNCC(=O)Nc1ccc(C(F)(F)F)cc1	.	.	.	-5.2	.	.	.	.	42%	.	.
Nc1c(C(=O)N2CCOCC2)oc2ccccc12	.	.	.	-5.4	.	.	.	.	.	.	.
CCN(CC)C(=O)Cn1cc(S(=O)(=O)CC(=O)NCc2ccc(F)cc2)c2ccccc21	.	.	.	.	.	/	/	/	/	/	/
Cc1ccc(N(C(=O)CNC(=O)c2ccco2)C(C(=O)NC2CCCC2)c2ccncc2)cc1C (stereo not drawn)	.	.	.	.	.	/	/	/	/	/	/
Cc1c(C)n(Cc2ccccc2)c2ccc(C(=O)OCCCN(C)C)cc12	.	.	.	-8.51	.	/	/	/	/	74.5%	.	TRPC4 spec 2=33.5%;TRPC4 spec=.;HEK293 MPD ctr 2-1=.;HEK293 MPD ctr-1=.
CSCC[C@H](NC(=O)N1C[C@H]2C[C@@H](C1)c1cccc(=O)n1C2)C(=O)Nc1ccc(NC(C)=O)cc1	.	.	.	.	.	/	/	/	/	/	/
O=C1CCCc2c1[nH]c1ccc(Cl)cc21	.	.	.	.	.	/	/	/	/	/	/
Cn1c(C(=O)NCCN2CCOCC2)cc2c(=O)n(C)c3ccccc3c21	.	.	.	.	.	/	/	/	/	/	/
CCCn1c(SCC(=O)Nc2cc(Cl)ccc2Cl)n[nH]c1=O	.	.	.	.	.	/	/	/	/	/	/
COC(=O)c1ccc(Cn2nnc3c(=O)[nH]c(C4CCCN(S(=O)(=O)c5cccc(Cl)c5)C4)nc32)cc1 (stereo not drawn)	.	.	.	.	.	/	/	/	/	/	/
Cc1ccc(OCC(=O)NC(=S)Nc2ccccn2)c(Br)c1	.	.	.	.	.	/	/	/	/	/	/
COc1cc(/C=N/Nc2nc(N3CCCC3)nc(N3CCCC3)n2)ccc1OCc1ccccc1F	.	.	.	-7.4	.	/	/	/	/	.	.	TRPC4 spec 2=.;TRPC4 spec=-14%;HEK293 MPD ctr 2-1=.;HEK293 MPD ctr-1=.
O=C(NC(=S)NNC(=O)c1cccs1)c1ccco1	.	.	.	.	.	/	/	/	/	/	/
N#C/C(=C/c1ccc(N2CCOCC2)o1)C(=O)Nc1ccccc1	.	.	50	.	.	+	+	134%	.	/	322%
CCn1c(NCc2ccc(N(C)C)cc2)nc2ccccc21	.	.	.	-5.3	.	.	.	-14%	46%	.	.
COc1cc(O)c(C(CCN2CCCC(C)C2)c2ccc(N(C)C)cc2)c(OC)c1 (stereo not drawn)	.	.	.	-7	.	/	/	/	/	.	.	TRPC4 spec 2=62%;TRPC4 spec=.;HEK293 MPD ctr 2-1=.;HEK293 MPD ctr-1=.
COc1ccc(-c2cc3nc(C)cc(-c4ccc(OC)cc4)n3n2)cc1	.	.	.	.	.	/	/	/	/	/	/
CCN(CC)CCCNc1nc2cc(OC)c(OC)cc2c2nc(-c3ccccc3)nn12	.	.	.	.	.	/	/	/	/	/	/
Cc1ccc(C)c(NC(=O)C2CCCN(S(=O)(=O)c3c(C)nn(C)c3C)C2)c1 (stereo not drawn)	.	.	.	.	.	/	/	/	/	/	/
OCCNCc1cccc(OCc2ccc(Cl)cc2)c1	.	.	.	.	.	/	/	/	/	/	/
O=C1/C(=C\c2cc([N+](=O)[O-])ccc2O)SC(=S)N1Cc1ccc(Cl)cc1	.	137	50.7	.	21	+	.	283.5%	.	.	177.5%
COc1ccc(C(CCNCc2ccc(OC(C)C)cc2)C(C)C)cc1 (stereo not drawn)	.	.	.	.	.	/	/	/	/	/	/
COc1ccccc1/C=C/CN1CCC(Oc2ccc(C(=O)N3CCCCC3)cc2)CC1	.	.	.	-5.8	.	240%	.	22%	80%	51%	/
SMILES	TRPC4 inh	TRPC4 agonist	TRPC6 activator	TRPC6 inhibitor	TRPC4 potent	HEK293 MPD ctr-2	HEK293 MPD ctr 2-2	TRPC4 ctr mod	TRPC4 ctr inh 2	TRPC6 block conf	TRPC6 act confirm	others
O=C(NCc1ccccn1)C(=O)Nc1cc2c3c(c1)CC(=O)N3CCC2	.	.	.	.	.	/	/	/	/	/	/
Cc1ccc(C(=O)OCCc2sc[n+](Cc3ccccc3)c2C)cc1	.	.	.	-9.4	.	/	/	/	/	80%	.	TRPC4 spec 2=.;TRPC4 spec=-12%;HEK293 MPD ctr 2-1=31%;HEK293 MPD ctr-1=-170%
C=CCOc1cccc(C(=O)/C=C2/C(=O)Nc3ccccc32)c1	.	.	.	.	.	/	/	/	/	/	/
Cc1ccccc1NC(=O)CN1CCC(C(=O)c2ccc3c(c2)OCCO3)CC1	.	.	.	-5.5	.	.	.	.	.	.	.
Cc1ccc(C(=O)C[n+]2cc(-c3ccc(C)cc3)n3c2CCCCC3)cc1	.	.	12	-5.4	.	265%	.	48%	42%	51%	90%
O=[N+]([O-])c1ccc(/C=N/Nc2nc(NCc3ccccc3)nc(N3CCOCC3)n2)cc1	.	.	.	.	.	/	/	/	/	/	/
